Activity calls are given as the source filed them. No cut-off for these calls is given here.
Experiments:
[1] = organism: Homo sapiens; assay: Selectivity ratio of IC50 for His-tagged BRD4 BD1 (unknown origin) using biotinylated-JQ1 peptide as substrate to IC50 for His-tagged CBP (unknown origin) using biotinylated-H3K56ac peptide as substrate incubated for 1 hr by AlphaScreen assay
[2] = target: T1, CREB-binding protein (Homo sapiens, UniProt Q92793); assay: Inhibition of His-tagged CBP (unknown origin) using biotinylated-H3K56ac peptide as substrate incubated for 1 hr by AlphaScreen assay
Target sequence in this assay (Q92793 whole entry): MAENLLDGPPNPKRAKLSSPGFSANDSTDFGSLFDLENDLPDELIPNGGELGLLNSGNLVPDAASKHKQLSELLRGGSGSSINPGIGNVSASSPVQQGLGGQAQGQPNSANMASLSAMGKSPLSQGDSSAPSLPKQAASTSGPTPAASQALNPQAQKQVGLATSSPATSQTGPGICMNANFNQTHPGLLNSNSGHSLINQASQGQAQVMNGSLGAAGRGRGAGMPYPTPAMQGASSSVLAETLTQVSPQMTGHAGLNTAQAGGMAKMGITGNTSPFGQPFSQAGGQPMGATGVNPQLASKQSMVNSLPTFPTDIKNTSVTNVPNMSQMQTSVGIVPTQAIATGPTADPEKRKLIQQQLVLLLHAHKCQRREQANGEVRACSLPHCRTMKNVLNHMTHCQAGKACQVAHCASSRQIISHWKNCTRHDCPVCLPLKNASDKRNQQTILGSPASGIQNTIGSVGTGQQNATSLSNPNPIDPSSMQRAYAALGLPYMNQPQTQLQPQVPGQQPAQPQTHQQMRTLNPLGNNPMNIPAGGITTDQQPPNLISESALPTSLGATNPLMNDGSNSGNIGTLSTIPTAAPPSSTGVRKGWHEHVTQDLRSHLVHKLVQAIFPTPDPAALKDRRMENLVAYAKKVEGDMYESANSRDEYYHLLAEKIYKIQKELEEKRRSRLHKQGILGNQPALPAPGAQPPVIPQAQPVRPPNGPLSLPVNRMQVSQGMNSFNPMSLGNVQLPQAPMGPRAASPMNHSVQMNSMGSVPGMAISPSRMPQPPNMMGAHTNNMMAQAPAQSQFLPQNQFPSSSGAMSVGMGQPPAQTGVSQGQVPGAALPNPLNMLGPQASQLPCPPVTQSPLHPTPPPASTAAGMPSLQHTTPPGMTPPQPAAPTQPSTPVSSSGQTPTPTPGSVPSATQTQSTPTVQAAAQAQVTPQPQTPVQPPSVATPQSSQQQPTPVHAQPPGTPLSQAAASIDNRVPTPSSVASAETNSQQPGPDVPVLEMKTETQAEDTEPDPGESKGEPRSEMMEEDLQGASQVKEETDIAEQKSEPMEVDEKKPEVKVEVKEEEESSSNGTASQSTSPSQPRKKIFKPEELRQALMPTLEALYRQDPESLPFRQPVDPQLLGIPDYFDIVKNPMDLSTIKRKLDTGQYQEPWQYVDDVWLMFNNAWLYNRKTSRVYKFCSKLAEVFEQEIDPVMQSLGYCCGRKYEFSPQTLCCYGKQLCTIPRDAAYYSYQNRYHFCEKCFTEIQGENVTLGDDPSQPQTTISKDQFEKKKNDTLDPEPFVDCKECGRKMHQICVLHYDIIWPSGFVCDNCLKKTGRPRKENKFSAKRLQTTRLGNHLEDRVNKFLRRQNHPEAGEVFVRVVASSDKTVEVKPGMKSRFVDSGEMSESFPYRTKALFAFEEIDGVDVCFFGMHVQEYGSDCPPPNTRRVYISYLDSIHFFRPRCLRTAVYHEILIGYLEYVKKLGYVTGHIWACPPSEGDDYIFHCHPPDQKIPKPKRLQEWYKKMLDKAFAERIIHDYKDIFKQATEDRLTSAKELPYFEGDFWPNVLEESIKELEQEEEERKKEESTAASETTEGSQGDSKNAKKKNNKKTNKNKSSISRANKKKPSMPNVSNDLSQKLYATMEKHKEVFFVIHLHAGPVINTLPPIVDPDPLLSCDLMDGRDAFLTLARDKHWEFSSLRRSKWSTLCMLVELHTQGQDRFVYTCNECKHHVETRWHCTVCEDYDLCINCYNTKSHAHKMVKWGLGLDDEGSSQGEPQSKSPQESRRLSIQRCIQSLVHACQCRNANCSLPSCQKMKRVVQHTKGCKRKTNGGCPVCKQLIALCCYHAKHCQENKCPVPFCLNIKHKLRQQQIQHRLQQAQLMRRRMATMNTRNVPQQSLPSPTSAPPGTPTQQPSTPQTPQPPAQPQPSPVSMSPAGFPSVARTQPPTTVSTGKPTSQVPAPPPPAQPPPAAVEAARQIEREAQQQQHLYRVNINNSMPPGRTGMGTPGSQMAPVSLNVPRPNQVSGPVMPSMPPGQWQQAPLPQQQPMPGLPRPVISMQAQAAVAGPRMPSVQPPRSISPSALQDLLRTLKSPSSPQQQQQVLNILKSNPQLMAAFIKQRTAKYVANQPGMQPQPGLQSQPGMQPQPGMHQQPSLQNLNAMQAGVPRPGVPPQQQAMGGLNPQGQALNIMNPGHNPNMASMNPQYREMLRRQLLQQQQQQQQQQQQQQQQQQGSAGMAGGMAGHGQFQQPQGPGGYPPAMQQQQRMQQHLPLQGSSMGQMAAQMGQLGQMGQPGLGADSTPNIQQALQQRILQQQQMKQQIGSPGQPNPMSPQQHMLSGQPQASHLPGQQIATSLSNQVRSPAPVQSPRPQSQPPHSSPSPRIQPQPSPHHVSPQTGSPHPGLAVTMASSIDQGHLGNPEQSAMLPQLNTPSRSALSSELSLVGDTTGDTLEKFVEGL

[3] = target: T2, Bromodomain-containing protein 4 (Homo sapiens, UniProt O60885); assay: Inhibition of His-tagged BRD4 BD1 (unknown origin) using biotinylated-JQ1 peptide as substrate incubated for 1 hr by AlphaScreen assay
[4] = target: CREB-binding protein/Histone acetyltransferase p300 (Homo sapiens) (UniProt Q09472+Q92793); assay: Inhibition of CBP/EP300 in human MM1.S cells assessed as perturbation of IRF4/Myc axis at 2.5 uM incubated for 24 hrs by immunoblot analysis
Sequence of CREB-binding protein/Histone acetyltransferase p300 (Homo sapiens) (Q09472 whole entry, looked up, the tested form may be a part): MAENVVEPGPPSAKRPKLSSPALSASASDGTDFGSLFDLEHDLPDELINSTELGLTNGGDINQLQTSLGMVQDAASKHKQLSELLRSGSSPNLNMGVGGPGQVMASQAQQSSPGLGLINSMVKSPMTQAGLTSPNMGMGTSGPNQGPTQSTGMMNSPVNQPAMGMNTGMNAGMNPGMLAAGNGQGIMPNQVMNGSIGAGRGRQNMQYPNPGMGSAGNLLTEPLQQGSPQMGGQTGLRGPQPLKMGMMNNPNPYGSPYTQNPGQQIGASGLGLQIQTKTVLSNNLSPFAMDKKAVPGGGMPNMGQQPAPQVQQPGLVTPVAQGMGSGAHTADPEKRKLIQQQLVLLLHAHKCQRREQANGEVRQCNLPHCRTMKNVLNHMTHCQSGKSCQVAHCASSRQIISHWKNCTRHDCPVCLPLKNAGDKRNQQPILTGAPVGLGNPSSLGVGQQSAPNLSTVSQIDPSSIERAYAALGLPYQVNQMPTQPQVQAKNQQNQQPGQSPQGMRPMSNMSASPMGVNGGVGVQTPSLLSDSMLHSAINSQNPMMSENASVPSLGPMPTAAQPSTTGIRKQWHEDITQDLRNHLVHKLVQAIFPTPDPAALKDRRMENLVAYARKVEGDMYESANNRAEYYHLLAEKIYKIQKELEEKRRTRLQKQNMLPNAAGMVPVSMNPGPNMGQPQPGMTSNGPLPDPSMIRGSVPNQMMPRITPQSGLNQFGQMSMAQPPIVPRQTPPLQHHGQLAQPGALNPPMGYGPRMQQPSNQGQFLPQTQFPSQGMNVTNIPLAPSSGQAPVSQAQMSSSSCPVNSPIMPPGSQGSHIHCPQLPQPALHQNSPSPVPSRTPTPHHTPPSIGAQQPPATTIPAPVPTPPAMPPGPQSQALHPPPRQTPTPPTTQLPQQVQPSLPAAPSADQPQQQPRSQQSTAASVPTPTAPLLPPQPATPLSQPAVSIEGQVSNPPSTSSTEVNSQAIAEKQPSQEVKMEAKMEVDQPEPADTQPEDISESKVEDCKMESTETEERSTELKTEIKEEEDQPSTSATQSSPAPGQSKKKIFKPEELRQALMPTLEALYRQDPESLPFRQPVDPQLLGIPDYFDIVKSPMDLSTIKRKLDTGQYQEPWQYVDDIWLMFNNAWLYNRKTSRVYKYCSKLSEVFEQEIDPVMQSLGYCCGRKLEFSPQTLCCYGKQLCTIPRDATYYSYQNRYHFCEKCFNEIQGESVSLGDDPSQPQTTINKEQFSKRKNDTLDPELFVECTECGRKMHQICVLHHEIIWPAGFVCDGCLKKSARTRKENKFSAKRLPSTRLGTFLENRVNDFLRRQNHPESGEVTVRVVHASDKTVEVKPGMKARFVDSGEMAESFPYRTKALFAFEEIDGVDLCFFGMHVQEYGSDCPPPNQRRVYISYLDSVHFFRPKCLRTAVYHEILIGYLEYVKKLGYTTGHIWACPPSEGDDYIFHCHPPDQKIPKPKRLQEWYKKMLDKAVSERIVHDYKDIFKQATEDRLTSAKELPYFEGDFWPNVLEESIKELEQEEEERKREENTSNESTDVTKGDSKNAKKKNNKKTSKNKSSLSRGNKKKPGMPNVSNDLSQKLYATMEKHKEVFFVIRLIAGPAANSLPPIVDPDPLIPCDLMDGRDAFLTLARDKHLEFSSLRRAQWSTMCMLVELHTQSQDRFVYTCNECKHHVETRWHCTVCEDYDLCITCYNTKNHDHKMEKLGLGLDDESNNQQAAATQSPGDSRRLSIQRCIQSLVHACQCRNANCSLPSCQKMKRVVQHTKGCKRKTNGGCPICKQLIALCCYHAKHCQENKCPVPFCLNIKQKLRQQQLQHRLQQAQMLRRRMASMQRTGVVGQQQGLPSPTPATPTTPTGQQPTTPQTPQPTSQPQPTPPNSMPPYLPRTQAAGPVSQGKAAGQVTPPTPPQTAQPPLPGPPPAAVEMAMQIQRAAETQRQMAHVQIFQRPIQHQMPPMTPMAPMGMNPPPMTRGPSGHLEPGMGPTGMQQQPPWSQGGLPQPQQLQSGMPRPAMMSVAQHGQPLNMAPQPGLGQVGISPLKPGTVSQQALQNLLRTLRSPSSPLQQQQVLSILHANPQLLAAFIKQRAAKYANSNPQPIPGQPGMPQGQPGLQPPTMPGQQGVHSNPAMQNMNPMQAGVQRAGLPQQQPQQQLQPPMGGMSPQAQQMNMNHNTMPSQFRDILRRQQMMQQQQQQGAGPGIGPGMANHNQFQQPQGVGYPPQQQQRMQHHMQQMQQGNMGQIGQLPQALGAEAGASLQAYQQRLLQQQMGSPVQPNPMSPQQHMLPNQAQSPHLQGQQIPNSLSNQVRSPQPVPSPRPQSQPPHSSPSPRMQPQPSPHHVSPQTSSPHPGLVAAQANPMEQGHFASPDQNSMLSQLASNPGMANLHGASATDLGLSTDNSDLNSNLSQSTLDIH
Sequence of CREB-binding protein/Histone acetyltransferase p300 (Homo sapiens) (Q92793 whole entry, looked up, the tested form may be a part): as the sequence (Q92793 whole entry) above

[5] = target: T1, CREB-binding protein; assay: Binding affinity to human partial length CREBBP (R1081 to G1197 residues) expressed in bacterial expression system assessed as melting temperature by differential scanning fluorometry (reference value: 46.7 degreeC)
[6] = target: T3, Histone acetyltransferase p300 (Homo sapiens, UniProt Q09472); assay: Binding affinity to human partial length EP300 (A1040 to G1161 residues) expressed in bacterial expression system assessed as melting temperature by differential scanning fluorometry (reference value: 42.1 degreeC)
T3 sequence (Q09472 whole entry, the tested form may be a part, canonical isoform): as the sequence (Q09472 whole entry, looked up, the tested form may be a part) above

[7] = target: T2, Bromodomain-containing protein 4; assay: Binding affinity to human partial length BRD4 bromodomain 1 long isoform (N44 to E168 residues) expressed in bacterial expression system assessed as melting temperature by differential scanning fluorometry (reference value: 50.1 degreeC)
[8] = target: T1, CREB-binding protein; assay: Binding affinity to human partial length CREBBP (R1081 to G1197 residues) expressed in bacterial expression system by BromoELECT assay
Method in brief: (§1)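 Kd by Eurofins BromoELECT, standard protocol, measured in duplicate.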
Target sequence in this assay (Q92793 whole entry): as the sequence (Q92793 whole entry) above

[9] = target: T3, Histone acetyltransferase p300; assay: Binding affinity to human partial length EP300 (A1040 to G1161 residues) expressed in bacterial expression system by BromoELECT assay; method in brief: as §1
[10] = target: T2, Bromodomain-containing protein 4; assay: Binding affinity to human partial length BRD4 bromodomain 1 long isoform (N44 to E168 residues) expressed in bacterial expression system by BromoELECT assay; method in brief: as §1
[11] = tested on: MOLM-13; assay: Cytotoxicity against human MOLM-13 cells assessed as cell growth inhibition incubated for 5 days by CellTiter-Glo luminescence assay; format: functional, cell-based; settings: MOLM-13, 120 h
[12] = target: T1, CREB-binding protein; assay: Inhibition of CBP in human MOLM-13 cells assessed as reduction in H3K27Ac level at 1 to 10 uM incubated for 2 hrs by Western blot analysis; format: cell-based; settings: dose 1-10 µM
[13] = target: T1, CREB-binding protein; assay: Inhibition of CBP in human MOLM-13 cells assessed as depletion of Myc at 1 to 10 uM incubated for 2 hrs by Western blot analysis; format: cell-based; settings: dose 1-10 µM
[14] = target: T1, CREB-binding protein; assay: Inhibition of CBP in human MOLM-13 cells assessed as reduction in H3K27Ac level at 3 uM incubated for 2 hrs

Row | SMILES | Ratio IC50 [1] | IC50 [3] [µM] | further results
1 | COc1ccc(CCc2nc3cc(-c4c(C)noc4C)ccn3c2NC(C)C)cc1OC | 6 | – | –
2 | COc1ccc(CCc2nc3cc(-c4c(C)noc4C)ccn3c2NCc2ccccc2)cc1 | 4 | – | –
3 | Cc1noc2cc(-c3ccn4c(NC5CCCCC5)c(CCc5ccccc5)nc4c3)ccc12 | 0.06 | 3.02 | IC50 [2]: > 50 µM; inhibition [4]: inactive
4 | CCOc1ccc(CCc2nc3cc(-c4c(C)noc4C)ccn3c2NC(C)(C)CC(C)(C)C)cc1 | > 1 | – | –
5 | COc1ccc(CCc2nc3cc(-c4c(C)noc4C)ccn3c2NC23CC4CC(CC(C4)C2)C3)cc1 | 8 | – | –
6 | CCCOc1ccc(CCc2nc3cc(-c4c(C)noc4C)ccn3c2NC2CCCCC2)cc1 | 28 | – | –
7 | Cc1noc(C)c1-c1ccn2c(NC(C)(C)CC(C)(C)C)c(CCc3ccc(OC(C)C)cc3)nc2c1 | 1 | > 50 | IC50 [2]: > 50 µM
8 | Cc1noc(C)c1-c1ccn2c(NCC(=O)OC(C)(C)C)c(CCc3ccccc3)nc2c1 | > 6 | > 50 | –
9 | Cc1[nH]nc2cc(-c3ccn4c(NC5CCCCC5)c(CCc5ccccc5)nc4c3)ccc12 | 0.06 | 0.51 | IC50 [2]: 8.02 µM; inhibition [4]: inactive
10 | COc1ccc(CCc2nc3cc(-c4c(C)noc4C)ccn3c2NC(C)(C)C)cc1 | > 21 | > 50 | –
11 | COc1ccc(CCc2nc3cc(-c4c(C)noc4C)ccn3c2NC2CCCCC2)cc1Cl | – | – | Tm [5]: 51.7 °C; Tm [6]: 47 °C; Tm [7]: 50.1 °C; Kd [8]: 0.315 µM; Kd [9]: 0.215 µM; Kd [10]: > 10 µM; IC50 [11]: 1.74 µM; inhibition [12]: Active; inhibition [13]: Active; inhibition [14]: Active; inhibition [4]: Active
12 | COc1ccc(CCc2nc3cc(-c4c(C)noc4C)ccn3c2NCCN2CCOCC2)cc1 | 7 | – | –
13 | COc1ccc(CCc2nc3cc(-c4c(C)noc4C)ccn3c2NC(C)(C)CC(C)(C)C)cc1 | > 2 | > 50 | –
14 | COc1ccc(-c2nc3cc(C)cc(C)n3c2NC23CC4CC(CC(C4)C2)C3)cc1 | > 3 | > 50 | –
15 | CCOc1ccc(CCc2nc3cc(-c4c(C)noc4C)ccn3c2NC(C)(C)CC(C)(C)C)cc1Cl | > 2 | > 50 | –
16 | Cc1noc(C)c1-c1ccc2nc(-c3ccc(N4CCN(C(=O)CCCC(=O)NCCCOCCOCCOCCCNC(=O)CCCC[C@@H]5SC[C@@H]6NC(=O)N[C@@H]65)CC4)cc3)c(NC3CCCCC3)n2c1 | – | – | Kd [9]: 13 µM
17 | CCOc1ccc(CCc2nc3cc(-c4c(C)noc4C)ccn3c2NC2CCCCC2)cc1Cl | 20 | > 50 | –
18 | COc1ccc(CCc2nc3cc(-c4c(C)noc4C)ccn3c2NCc2ccc(Cl)cc2)cc1 | 5 | 7.94 | IC50 [2]: 1.6 µM

Row | SMILES | Ratio IC50 [1] | IC50 [3] [µM] | further results
19 | COc1ccc(-c2nc3cc(-c4c(C)noc4C)ccn3c2NC23CC4CC(CC(C4)C2)C3)cc1 | > 23 | > 50 | –
20 | COc1ccc(CCCc2nc3cc(-c4c(C)noc4C)ccn3c2NC(C)(C)CC(C)(C)C)cc1 | 1 | > 50 | IC50 [2]: > 50 µM
21 | COc1ccc(CCCc2nc3cc(-c4c(C)noc4C)ccn3c2NC2CCCCC2)cc1 | 3 | – | –
22 | COc1ccc(-c2nc3cc(-c4c(C)noc4C)ccn3c2NCC(=O)OC(C)(C)C)cc1 | > 3 | – | –
23 | CCOc1ccc(CCc2nc3cc(-c4c(C)noc4C)ccn3c2NC2CCCCC2)cc1 | 30 | – | –
24 | Cc1noc(C)c1-c1ccn2c(NC(C)(C)CC(C)(C)C)c(CCc3ccccc3)nc2c1 | 1 | – | –
25 | COc1ccc(Cc2nc3cc(-c4c(C)noc4C)ccn3c2NC2CCCCC2)cc1 | 2 | – | –
26 | Cc1noc(C)c1-c1ccn2c(NC34CC5CC(CC(C5)C3)C4)c(CCc3ccccc3)nc2c1 | 7 | – | –
27 | COc1ccc(-c2nc3cc(C)cc(C)n3c2NC(C)(C)CC(C)(C)C)cc1 | > 3 | > 50 | –
28 | COc1ccc(CCc2nc3cc(-c4c(C)noc4C)ccn3c2NC2CCCCC2)cc1OC | 8 | – | IC50 [2]: 0.75 µM
29 | COc1ccc(CCc2nc3cc(-c4c(C)noc4C)ccc3n2C[C@H](C)N2CCOCC2)cc1Cl | – | 7.94 | IC50 [11]: 1.53 µM
30 | COc1ccc(CCCc2nc3cc(-c4c(C)noc4C)ccn3c2NC2CCCCC2)cc1Cl | 3 | 24.5 | IC50 [2]: 8.96 µM; Tm [5]: 55.2 °C; Tm [6]: 50.6 °C; Tm [7]: 51.6 °C
31 | Cc1noc(C)c1-c1ccn2c(NC3CCCCC3)c(CCc3ccccc3)nc2c1 | 10 | – | Tm [5]: 49.2 °C; Tm [6]: 44.7 °C; Tm [7]: 51 °C
32 | COc1ccc(CCc2nc3cc(-c4c(C)noc4C)ccn3c2NC2CCCCC2)cc1 | 41 | – | Tm [5]: 51.5 °C; Tm [6]: 46.8 °C; Tm [7]: 51.1 °C; Kd [8]: 0.265 µM; Kd [9]: 0.285 µM; Kd [10]: 9.2 µM
33 | Cc1noc(C)c1-c1ccn2c(NC(C)(C)C)c(CCc3ccccc3)nc2c1 | 6 | – | –
34 | COc1ccc(-c2nc3cc(-c4c(C)noc4C)ccn3c2NC2CCCCC2)cc1 | > 4 | > 50 | –
35 | CN1Cc2cc(-c3ccn4c(NC5CCCCC5)c(CCc5ccccc5)nc4c3)ccc2NC1=O | 1 | – | –
36 | COc1ccc(CCc2nc3cc(-c4c(C)noc4C)ccn3c2NC(C)C)cc1 | 34 | – | IC50 [2]: 0.29 µM
